These results are taken from PubChem BioAssay.

Calls of active or inactive are those of the source.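 The calls were made as follows, unless noted: active = viability at or below 30% in both replicate assays; inconclusive = viability at or below 30% in just one of the two assays; inactive = the rest.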

Experiment [1] is described as follows: reducers of endogenous Her2 protein level, primary screen, SKBR3 breast tumor cells, AlphaScreen, ATP viability (AID 461;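 active = Her2 level under about 52% in both replicate screens, with viability over 70% of control, limit read from the data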;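 as to Her2 level: lower value means less Her2 protein in the cells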;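 as to viability: percent of carrier control wells set as 100% viability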). The note with it: 18-24 h, measured here: SKBR3 viability, ATP luminescence, at 10 µM.
Experiment [2] deals with Receptor tyrosine-protein kinase erbB-2 (Homo sapiens) (UniProt P04626). Described as above. Conditions: 18-24 h, at 10 µM, stronger effect = lower value.
Chain of Receptor tyrosine-protein kinase erbB-2 (Homo sapiens) (P04626 whole entry, looked up): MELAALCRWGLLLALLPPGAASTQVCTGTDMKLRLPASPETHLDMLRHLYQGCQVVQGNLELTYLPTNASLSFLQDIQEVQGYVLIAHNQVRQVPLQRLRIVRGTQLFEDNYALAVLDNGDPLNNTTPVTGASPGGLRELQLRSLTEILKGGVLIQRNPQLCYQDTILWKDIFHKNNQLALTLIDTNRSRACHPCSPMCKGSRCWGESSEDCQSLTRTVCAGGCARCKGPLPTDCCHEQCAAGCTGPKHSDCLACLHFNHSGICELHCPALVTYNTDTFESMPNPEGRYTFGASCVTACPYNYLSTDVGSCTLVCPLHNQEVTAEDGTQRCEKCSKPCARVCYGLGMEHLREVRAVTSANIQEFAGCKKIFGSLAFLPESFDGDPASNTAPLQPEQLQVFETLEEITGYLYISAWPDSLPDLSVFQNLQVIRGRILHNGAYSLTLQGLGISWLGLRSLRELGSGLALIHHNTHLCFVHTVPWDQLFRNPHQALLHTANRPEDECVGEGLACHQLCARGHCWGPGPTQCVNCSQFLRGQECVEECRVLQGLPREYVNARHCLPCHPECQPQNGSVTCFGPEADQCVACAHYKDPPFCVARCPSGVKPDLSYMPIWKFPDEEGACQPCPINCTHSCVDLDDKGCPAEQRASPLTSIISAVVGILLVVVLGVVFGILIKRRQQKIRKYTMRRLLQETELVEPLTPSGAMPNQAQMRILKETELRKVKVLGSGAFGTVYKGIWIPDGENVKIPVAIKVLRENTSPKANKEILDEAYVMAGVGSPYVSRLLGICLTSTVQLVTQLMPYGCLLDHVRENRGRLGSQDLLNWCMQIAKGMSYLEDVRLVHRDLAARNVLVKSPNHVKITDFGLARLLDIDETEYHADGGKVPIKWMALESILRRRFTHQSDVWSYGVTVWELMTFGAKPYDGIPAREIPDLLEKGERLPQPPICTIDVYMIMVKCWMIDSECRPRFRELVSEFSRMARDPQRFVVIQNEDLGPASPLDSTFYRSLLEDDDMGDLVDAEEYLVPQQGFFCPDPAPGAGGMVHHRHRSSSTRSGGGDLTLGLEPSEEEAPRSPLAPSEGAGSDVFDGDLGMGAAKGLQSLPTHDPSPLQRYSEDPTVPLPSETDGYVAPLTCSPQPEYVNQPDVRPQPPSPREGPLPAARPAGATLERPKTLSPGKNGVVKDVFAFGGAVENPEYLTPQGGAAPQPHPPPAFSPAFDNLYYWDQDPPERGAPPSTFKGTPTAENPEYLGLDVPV
Experiment [3] is described as follows: SK-BR-3 cell growth inhibitors, pilot screen, 24 h, human (AID 572;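 active = viability at or below 10% of carrier control in both of two separate runs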;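 also: compound exposure lasted between 18 and 24 h rather than exactly 24 h; 100% = carrier-treated control wells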). Conditions: SK-BR-3 viability, CellTiter-Glo luminescence, at 10 µM, stronger effect = lower value.
Experiment [4] in a line: HUVEC growth inhibition – cell-based, human, primary screen (AID 575).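 Also: 100% = median of untreated cell wells with 0.1% DMSO on each plate.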 Conditions: HUVEC proliferation, CellTiter-Glo luminescence, 72 h; at 10 µM; stronger effect = lower value. Summed up: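 Assay system: Primary human umbilical vein endothelial cells | Quantity: 1250 cells per well | Medium: Supplemented EBM, 2% fetal bovine serum | Detection: CellTiter-Glo luminescence measuring cellular ATP | Read-out: % viability vs DMSO wells | Plate: Collagen-coated 384-well format | Times: 72 h exposure, 37 °C, 5% CO2, 30 min RT equilibration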

A short description of experiment [5]: growth inhibitors of H69AR lung tumor, primary screen, human, duplicate replicates (AID 580;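 active = viability at or under a set limit in both replicates, limit being median viability minus 3 SD, cut at about 48% in these data, passing the limit was not always enough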;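 also: 100% = mean luminescence of untreated wells and 0% = no signal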). The note with it: H69AR lung tumor cells viability, ATP luminescence, 72 h; at 10 µM; stronger effect = lower value.
Experiment [6] in a line: reversal of MRP1-mediated doxorubicin resistance, pilot screen, H69AR cells, doxorubicin co-treatment (AID 601;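 active = viability loss from added drug above about 55%, and viability with drug at most 40%, in both replicates, limit read from the data, passing the limit was not always enough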). The note with it: CellTiter-Glo, 72 h, at 10 µM; for differential viability (reversal): stronger effect = higher value.
The nature of experiment [7]: 384-well plate pilot, post-Golgi transport modulator project, inhibition of yeast transport mutant growth (AID 636; in the data active = inhibition above about 31%). Conditions: absorbance 615 nm, about 18 h, stronger effect = higher value.
A short description of experiment [8]: growth suppression of yeast trafficking mutant, preliminary HTS, modulators of trafficking downstream of Golgi apparatus project, 1536-format plate, OD 615 nm (AID 637; in the data active = inhibition above about 30%). Conditions: yeast transport mutant growth, absorbance 615 nm, 18 h; stronger effect = higher value.
[9] abbreviates: H69AR cells + 2 uM doxorubicin, measured here: viability with 2 uM doxorubicin, stronger effect = lower value.
The mark [10] stands for this setting: H69AR cells, compound alone cytotoxicity.

Regarding `CCOC(=O)Cc1nnc2c(Nc3ccc(C)cc3)nc3nonc3n12`, the viability in experiment [1] is 97%; in experiment [3], 97% (inactive); in experiment [4] it was 74.9% (inactive); in experiment [5], 94% (inactive); in experiment [6] (setting [9]), 95.2%; in experiment [6] (setting [10]) it was 94%. The Her2 level in experiment [2] is 76% (inactive). Also, the differential viability (reversal) in experiment [6] (H69AR cells + 2 uM doxorubicin) is -1.2% (inactive). In addition, the inhibition in experiment [7] is -4% (inactive); in experiment [8] it was 7.7% (inactive).

Regarding `C[C@H](NC(=O)OC(C)(C)C)C(=O)NCC1CCC(C(=O)O)CC1` (stereo not given in full), the viability in experiment [1] was 101%; in experiment [3], 101% (inactive); in experiment [4], 103% (inactive); in experiment [5], 108% (inactive); in experiment [6] (setting [9]), 96.4%; in experiment [6] (setting [10]), 108%. Further, the Her2 level in experiment [2] was 97% (inactive). In addition, the differential viability (reversal) in experiment [6] (H69AR cells + 2 uM doxorubicin) was 11.7% (inactive). Further, the inhibition was -5.73% (inactive) in experiment [7] and -1.29% (inactive) in experiment [8].

For `O=C(COC(=O)c1ccc(Br)o1)Nc1ccc(S(=O)(=O)N2CCCC2)cc1`, the viability in experiment [1] is 80%; in experiment [3] it was 80% (inactive); in experiment [4], 102% (inactive); in experiment [5], 95.6% (inactive); in experiment [6] (setting [9]) it was 82.3%; in experiment [6] (setting [10]) it was 95.6%. Further, the Her2 level in experiment [2] was 74.5% (inactive). Besides, the differential viability (reversal) in experiment [6] (H69AR cells + 2 uM doxorubicin) is 13.3% (inactive). In addition, the inhibition in experiment [7] is -6.35% (inactive); in experiment [8], -1% (inactive).

Take `COc1ccc(CC(NC(C)=O)C(=O)NC2CCN(c3nc(C)cc(C)c3C#N)CC2)c(OC)c1` (stereo not given): the viability was 102% in experiment [1]; 102% (inactive) in experiment [3]; 117% (inactive) in experiment [4]; 104% (inactive) in experiment [5]; 105% in experiment [6] (setting [9]); 104% in experiment [6] (setting [10]). Besides, the Her2 level in experiment [2] is 100% (inactive). Moreover, in experiment [6] (H69AR cells + 2 uM doxorubicin), the differential viability (reversal) was -0.69% (inactive). Moreover, the figures for the inhibition in experiment [7] and in experiment [8] were -0.41% (inactive) and 2.17% (inactive), respectively.

On to `Cc1nnc(SCc2nc3ccccc3s2)n1-c1ccccc1`, for which the viability is 88% in experiment [1]; 88% (inactive) in experiment [3]; 75.4% (inactive) in experiment [4]; 76% (inactive) in experiment [5]; 81.3% in experiment [6] (setting [9]); 76% in experiment [6] (setting [10]). In addition, the Her2 level in experiment [2] is 83% (inactive). In addition, the differential viability (reversal) in experiment [6] (H69AR cells + 2 uM doxorubicin) was -5.34% (inactive). Moreover, the inhibition in experiment [7] is -6% (inactive); in experiment [8] it was -0.48% (inactive).

As to `CC(Oc1ccc(Br)cc1)C(=O)N1CCc2ccccc21` (stereo not given), the viability was 85.5% in experiment [1]; 85.5% (inactive) in experiment [3]; 107% (inactive) in experiment [4]; 96.9% (inactive) in experiment [5]; 87.6% in experiment [6] (setting [9]); 96.9% in experiment [6] (setting [10]). Further, the Her2 level in experiment [2] is 96.5% (inactive). For the same compound, the differential viability (reversal) in experiment [6] (H69AR cells + 2 uM doxorubicin) is 9.3% (inactive). The values for the inhibition in experiment [7] and in experiment [8] were -2.76% (inactive) and -3.02% (inactive), respectively.

With `CCCc1nnc(NC(=O)CCC(=O)N2CCN(CCOc3ccc(C)cc3)CC2)s1`, the viability was 93.5% in experiment [1]; 93.5% (inactive) in experiment [3]; 92% (inactive) in experiment [4]; 93.2% (inactive) in experiment [5]; 99.4% in experiment [6] (setting [9]); 93.2% in experiment [6] (setting [10]). The Her2 level in experiment [2] was 74% (inactive). Further, in experiment [6] (H69AR cells + 2 uM doxorubicin), the differential viability (reversal) was -6.29% (inactive). The inhibition was -4.03% (inactive) in experiment [7] and -2.83% (inactive) in experiment [8].

Consider `CCCc1nc(N2CCOCC2)c(C#N)c2c1CCCC2`, for which the viability in experiment [1] was 81%; in experiment [3] it was 81% (inactive); in experiment [4] it was 81.5% (inactive); in experiment [5], 91.4% (inactive); in experiment [6] (setting [9]), 91.5%; in experiment [6] (setting [10]) it was 91.4%. In addition, the Her2 level in experiment [2] is 86.5% (inactive). In addition, in experiment [6] (H69AR cells + 2 uM doxorubicin), the differential viability (reversal) was -0.135% (inactive). In addition, the results for the inhibition in experiment [7] and in experiment [8] were -0.13% (inactive) and 6.77% (inactive), respectively.

`CCc1cc(=O)oc2cc(OC(C)=O)cc(OC(C)=O)c12`: the viability is 116% in experiment [1]; 116% (inactive) in experiment [3]; 76.8% (inactive) in experiment [4]; 95.1% (inactive) in experiment [5]; 105% in experiment [6] (setting [9]); 95.1% in experiment [6] (setting [10]). In experiment [2], the Her2 level was 74% (inactive). For the same compound, the differential viability (reversal) in experiment [6] (H69AR cells + 2 uM doxorubicin) is -9.96% (inactive). Moreover, the inhibition in experiment [7] is -7.37% (inactive); in experiment [8] it was -5.5% (inactive).

For the compound `CCN(CC)CCN1C(=O)Cn2c(C)c(C)c3cccc1c32`, the viability in experiment [1] is 108%; in experiment [3], 108% (inactive); in experiment [4], 95.7% (inactive); in experiment [5], 84.6% (inactive); in experiment [6] (setting [9]), 86.5%; in experiment [6] (setting [10]), 84.6%. The Her2 level in experiment [2] was 92.5% (inactive). For the same compound, the differential viability (reversal) in experiment [6] (H69AR cells + 2 uM doxorubicin) was -1.94% (inactive). Besides, the results for the inhibition in experiment [7] and in experiment [8] were -7.47% (inactive) and -1.75% (inactive), respectively.

In the case of `Cc1ccc(-n2nnnc2SCC(=O)Nc2c(C)n(C)n(-c3ccccc3)c2=O)cc1`, the viability in experiment [1] is 102%; in experiment [3], 102% (inactive); in experiment [4] it was 105% (inactive); in experiment [5] it was 90.8% (inactive); in experiment [6] (setting [9]) it was 104%; in experiment [6] (setting [10]), 90.8%. The Her2 level in experiment [2] is 104% (inactive). For the same compound, the differential viability (reversal) in experiment [6] (H69AR cells + 2 uM doxorubicin) is -13.5% (inactive). Besides, the inhibition in experiment [7] is 0.8% (inactive); in experiment [8], 10.8% (inactive).

For the compound `Cc1ccccc1NC(=O)Cc1nnc(SCC(=O)N2CCN(c3ccccc3)CC2)n1C`, the viability in experiment [1] was 110%; in experiment [3] it was 110% (inactive); in experiment [4], 101% (inactive); in experiment [5], 98.2% (inactive); in experiment [6] (setting [9]), 92.5%; in experiment [6] (setting [10]) it was 98.2%. The Her2 level in experiment [2] is 108% (inactive). In addition, in experiment [6] (H69AR cells + 2 uM doxorubicin), the differential viability (reversal) was 5.74% (inactive). In addition, the inhibition in experiment [7] was -5.53% (inactive); in experiment [8] it was -6.67% (inactive).

As to `CCc1ccccc1NC(=O)CCc1nc(-c2ccc(C)cc2)no1`, the viability in experiment [1] was 95%; in experiment [3], 95% (inactive); in experiment [4] it was 83% (inactive); in experiment [5], 99.3% (inactive); in experiment [6] (setting [9]), 96.2%; in experiment [6] (setting [10]), 99.3%. In experiment [2], the Her2 level was 71.5% (inactive). The differential viability (reversal) in experiment [6] (H69AR cells + 2 uM doxorubicin) is 3.1% (inactive). Besides, the inhibition in experiment [7] is -4.61% (inactive); in experiment [8], -3.67% (inactive).

As for `CC(C)COC(=O)NCC12C=CC(O1)C1C(=O)N(c3ccc(Cl)cc3)C(=O)C12` (stereo not given), the viability in experiment [1] was 96%; in experiment [3] it was 96% (inactive); in experiment [4], 116% (inactive); in experiment [5], 89.9% (inactive); in experiment [6] (setting [9]) it was 92.5%; in experiment [6] (setting [10]) it was 89.9%. Besides, the Her2 level in experiment [2] was 99.5% (inactive). Further, the differential viability (reversal) in experiment [6] (H69AR cells + 2 uM doxorubicin) is -2.55% (inactive). Besides, the inhibition in experiment [7] is -6.16% (inactive); in experiment [8], -7.3% (inactive).

In the case of `COC(=O)c1ccc(N2C(=O)CC(N3CCN(C(=O)c4ccco4)CC3)C2=O)cc1` (stereo not given), the viability in experiment [1] is 86%; in experiment [3], 86% (inactive); in experiment [4], 85.9% (inactive); in experiment [5] it was 89.5% (inactive); in experiment [6] (setting [9]), 93.7%; in experiment [6] (setting [10]) it was 89.5%. In addition, the Her2 level in experiment [2] was 89.5% (inactive). Besides, the differential viability (reversal) in experiment [6] (H69AR cells + 2 uM doxorubicin) was -4.23% (inactive). Also, the inhibition in experiment [7] was -3.73% (inactive); in experiment [8], -2.95% (inactive).

With `CCN(CC)Cc1csc(C(N)=O)c1`, the viability in experiment [1] was 108%; in experiment [3], 108% (inactive); in experiment [4] it was 104% (inactive); in experiment [5], 98.1% (inactive); in experiment [6] (setting [9]) it was 93.1%; in experiment [6] (setting [10]), 98.1%. Besides, the Her2 level in experiment [2] is 107% (inactive). Moreover, the differential viability (reversal) in experiment [6] (H69AR cells + 2 uM doxorubicin) is 5.04% (inactive). Also, the inhibition in experiment [7] was -1.22% (inactive); in experiment [8], 0.32% (inactive).
